Measured values taken from ChEMBL document CHEMBL5724801, “EUbOPEN Chemogenomics Library - Multiplex” (2024).
Values joined by “and” are separate entries in the source; they are usually repeats but may differ in a detail not shown here. Identical values can stand only once.

What follows are compounds tested on HEK-293T (assay: Multiplex assay against HEK293T). Details: human, 12 h, 1 µM, compound concentration 1 uM.
Format: toxicity, cell-based
Outline: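 On a CQ1 microscope at 37°C and 5% CO2, live cells were imaged after compound addition. They had been stained at seeding with Hoechst33342, BioTracker Green Microtubule Cytoskeleton Dye, MitoTracker Red and Annexin V Alexa Fluor 680. CellPathfinder machine-learning gating assigned cells to Hoechst high-intensity objects or normal cells, normal cells to healthy, pyknosed or fragmented nuclei, and pyknosed cells to mitotic or apoptotic. Tubulin, mitochondrial-mass and membrane-permeability phenotypes are per cents of healthy-nucleus cells.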
In the case of `COc1cc(C(=O)N(CCCc2ccccc2)Cc2ccc(CC(=O)O)cc2)cc(OC)c1C`, the “Population Apoptotic (%)” value is reported as 45% and 44%, the “Population Fragmented Nuclei (%)” value is reported as 7% and 6% and the “Population Healthy Nuclei (%)” value is reported as 82% and 84%. The “Population Hoechst High Intensity Objects (%)” value was 5% and 4%, the “Population Membrane Permeable-Phenotype (%)” value was 0% and the “Population Mitochondria Different-Phenotype (%)” value was 47% and 50%. The “Population Mitotic Cells (%)” value was 55%, the “Population Normal (%)” value was 94% and 95% and the “Population Pyknosed Nuclei (%)” value was 10% and 9%. The “Population Tubulin-Different-Phenotype (%)” value was 31% and 19% and the “Total Cell Count” value was 395 and 410.
For `FC(F)(F)c1ccccc1-c1cc(C(F)(F)F)c2[nH]c(C3=NOC4(CCCCC4)C3)nc2c1`, the “Population Apoptotic (%)” value was 5.48% and 14.05%, the “Population Fragmented Nuclei (%)” value was 1.23% and 6.04% and the “Population Hoechst High Intensity Objects (%)” value was 0%. The “Population Membrane Permeable-Phenotype (%)” value was 0%, the “Population Mitochondria Different-Phenotype (%)” value was 43.68% and 36.84% and the “Population Mitotic Cells (%)” value was 94.52% and 85.95%. The “Population Normal (%)” value was 100%, the “Population Pyknosed Nuclei (%)” value was 45.06% and 81.21% and the “Total Cell Count” value was 324 and 149.

Same assay, conditions: human, 12 h, 10 µM, compound concentration 10 uM
`COc1cc(C(=O)N(CCCc2ccccc2)Cc2ccc(CC(=O)O)cc2)cc(OC)c1C` was tested, and the “Population Apoptotic (%)” value was 30% and 47%, the “Population Fragmented Nuclei (%)” value was 6% and 4% and the “Population Healthy Nuclei (%)” value was 77% and 82%. The “Population Hoechst High Intensity Objects (%)” value was 8% and 6%, the “Population Membrane Permeable-Phenotype (%)” value was 1% and 0% and the “Population Mitochondria Different-Phenotype (%)” value was 46% and 67%. For the same compound, the “Population Mitotic Cells (%)” value was 70% and 52%, the “Population Normal (%)” value was 91% and 93% and the “Population Pyknosed Nuclei (%)” value was 15% and 13%. The “Population Tubulin-Different-Phenotype (%)” value was 52% and 44% and the “Total Cell Count” value was 431 and 438.
In the case of `FC(F)(F)c1ccccc1-c1cc(C(F)(F)F)c2[nH]c(C3=NOC4(CCCCC4)C3)nc2c1`, the “Population Apoptotic (%)” value is reported as 11.51% and 25.77%, the “Population Fragmented Nuclei (%)” value is reported as 0.39% and 4.42% and the “Population Hoechst High Intensity Objects (%)” value is reported as 0.78% and 0%. The “Population Membrane Permeable-Phenotype (%)” value was 0%, the “Population Mitochondria Different-Phenotype (%)” value was 32.17% and 18.18% and the “Population Mitotic Cells (%)” value was 88.49% and 74.23%. The “Population Normal (%)” value was 99.22% and 100%, the “Population Pyknosed Nuclei (%)” value was 54.51% and 85.84% and the “Population Tubulin-Different-Phenotype (%)” value was 40.87% and 45.45%. For the same compound, the “Total Cell Count” value was 257 and 113.

Same assay, conditions: human, 24 h, 1 µM, compound concentration 1 uM
In the case of `COc1cc(C(=O)N(CCCc2ccccc2)Cc2ccc(CC(=O)O)cc2)cc(OC)c1C`, the “Population Apoptotic (%)” value is reported as 32% and 48%, the “Population Fragmented Nuclei (%)” value is reported as 7% and the “Population Healthy Nuclei (%)” value is reported as 78% and 82%. For the same compound, the “Population Hoechst High Intensity Objects (%)” value was 5% and 3%, the “Population Membrane Permeable-Phenotype (%)” value was 0% and the “Population Mitochondria Different-Phenotype (%)” value was 27% and 26%. The “Population Mitotic Cells (%)” value was 67% and 51%, the “Population Normal (%)” value was 94% and 96% and the “Population Pyknosed Nuclei (%)” value was 14% and 9%. The “Population Tubulin-Different-Phenotype (%)” value was 15% and 10% and the “Total Cell Count” value was 483 and 507.
`FC(F)(F)c1ccccc1-c1cc(C(F)(F)F)c2[nH]c(C3=NOC4(CCCCC4)C3)nc2c1` was tested, and the “Population Apoptotic (%)” value was 10.89% and 15.53%, the “Population Fragmented Nuclei (%)” value was 1.48% and 2.1% and the “Population Hoechst High Intensity Objects (%)” value was 0%. The “Population Membrane Permeable-Phenotype (%)” value was 0.93% and 5.41%, the “Population Mitochondria Different-Phenotype (%)” value was 18.75% and 24.32% and the “Population Mitotic Cells (%)” value was 89.11% and 84.47%. For the same compound, the “Population Normal (%)” value was 100% and the “Population Tubulin-Different-Phenotype (%)” value was 18.29% and 21.62%.

Same assay, conditions: human, 24 h, 10 µM, compound concentration 10 uM
In the case of `COc1cc(C(=O)N(CCCc2ccccc2)Cc2ccc(CC(=O)O)cc2)cc(OC)c1C`, the “Population Apoptotic (%)” value is reported as 34% and 42%, the “Population Fragmented Nuclei (%)” value is reported as 7% and the “Population Healthy Nuclei (%)” value is reported as 80% and 79%. The “Population Hoechst High Intensity Objects (%)” value was 7% and 6%, the “Population Membrane Permeable-Phenotype (%)” value was 0% and the “Population Mitochondria Different-Phenotype (%)” value was 39% and 50%. The “Population Mitotic Cells (%)” value was 65% and 57%, the “Population Normal (%)” value was 92% and 93% and the “Population Pyknosed Nuclei (%)” value was 12%. The “Population Tubulin-Different-Phenotype (%)” value was 43% and 38% and the “Total Cell Count” value was 549 and 526.
In the case of `FC(F)(F)c1ccccc1-c1cc(C(F)(F)F)c2[nH]c(C3=NOC4(CCCCC4)C3)nc2c1`, the “Population Apoptotic (%)” value is reported as 37.98% and 40%, the “Population Fragmented Nuclei (%)” value is reported as 1.06% and 5.51% and the “Population Hoechst High Intensity Objects (%)” value is reported as 0.7% and 0%. The “Population Membrane Permeable-Phenotype (%)” value was 0.66% and 0%, the “Population Mitochondria Different-Phenotype (%)” value was 57.89% and 50% and the “Population Mitotic Cells (%)” value was 62.02% and 60%. For the same compound, the “Population Normal (%)” value was 99.3% and 100%, the “Population Pyknosed Nuclei (%)” value was 45.42% and 86.61% and the “Population Tubulin-Different-Phenotype (%)” value was 72.37% and 30%. The “Total Cell Count” value was 286 and 127.

Same assay, conditions: human, 48 h, 1 µM, compound concentration 1 uM
`COc1cc(C(=O)N(CCCc2ccccc2)Cc2ccc(CC(=O)O)cc2)cc(OC)c1C` was tested, and the “Population Apoptotic (%)” value was 30% and 26%, the “Population Fragmented Nuclei (%)” value was 12% and 9% and the “Population Healthy Nuclei (%)” value was 77% and 83%. For the same compound, the “Population Hoechst High Intensity Objects (%)” value was 1% and 3%, the “Population Membrane Permeable-Phenotype (%)” value was 1% and the “Population Mitochondria Different-Phenotype (%)” value was 16% and 17%. For the same compound, the “Population Mitotic Cells (%)” value was 69% and 73%, the “Population Normal (%)” value was 98% and 96% and the “Population Pyknosed Nuclei (%)” value was 9% and 7%. For the same compound, the “Population Tubulin-Different-Phenotype (%)” value was 11% and 9% and the “Total Cell Count” value was 812 and 753.
`FC(F)(F)c1ccccc1-c1cc(C(F)(F)F)c2[nH]c(C3=NOC4(CCCCC4)C3)nc2c1` was tested, and the “Population Fragmented Nuclei (%)” value was 2% and 1.31%, the “Population Healthy Nuclei (%)” value was 85.85% and 52.94% and the “Population Hoechst High Intensity Objects (%)” value was 0%. For the same compound, the “Population Membrane Permeable-Phenotype (%)” value was 4.66% and 2.47%, the “Population Mitochondria Different-Phenotype (%)” value was 18.43% and 25.93% and the “Population Mitotic Cells (%)” value was 94.52% and 78.57%. For the same compound, the “Population Normal (%)” value was 100%.

Same assay, conditions: human, 48 h, 10 µM, compound concentration 10 uM
In the case of `COc1cc(C(=O)N(CCCc2ccccc2)Cc2ccc(CC(=O)O)cc2)cc(OC)c1C`, the “Population Apoptotic (%)” value is reported as 32% and 33%, the “Population Fragmented Nuclei (%)” value is reported as 12% and 15% and the “Population Healthy Nuclei (%)” value is reported as 76% and 75%. For the same compound, the “Population Hoechst High Intensity Objects (%)” value was 4% and 8%, the “Population Membrane Permeable-Phenotype (%)” value was 1% and the “Population Mitochondria Different-Phenotype (%)” value was 29% and 37%. The “Population Mitotic Cells (%)” value was 67% and 66%, the “Population Normal (%)” value was 95% and 91% and the “Population Pyknosed Nuclei (%)” value was 11% and 9%. The “Population Tubulin-Different-Phenotype (%)” value was 29% and 34% and the “Total Cell Count” value was 729 and 632.
With `FC(F)(F)c1ccccc1-c1cc(C(F)(F)F)c2[nH]c(C3=NOC4(CCCCC4)C3)nc2c1` the “Population Apoptotic (%)” value was 29.75% and 35.21%, the “Population Fragmented Nuclei (%)” value was 1.37% and 5.17% and the “Population Healthy Nuclei (%)” value was 74.95% and 33.62%. For the same compound, the “Population Hoechst High Intensity Objects (%)” value was 0%, the “Population Membrane Permeable-Phenotype (%)” value was 3.92% and 2.56% and the “Population Mitochondria Different-Phenotype (%)” value was 79.11% and 61.54%. The “Population Mitotic Cells (%)” value was 70.25% and 64.79%, the “Population Normal (%)” value was 100% and the “Population Pyknosed Nuclei (%)” value was 23.68% and 61.21%.
